# High-throughput results deposited in PubChem by several laboratories.
# Many of the other results were omitted from the sample, so hits are more common in it than they were.
# GAA850 FXN act: activators of GAA850 frataxin (FXN) promoter | activation, % at 6 µM | 0.56% of 360,000 active | HEK293 lucGAA850 FXN promoter luciferase reporter, 24 h; percent of 10 µM SAHA response | AID 540364;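 active means activation above the average of all compounds screened plus 3 SD, cutoff fixed separately per campaign, cut at about 7.5% in these data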;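 further: 0% = DMSO wells and 100% = 10 µM SAHA wells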
# CHOP inhibitor: CHOP inhibition in unfolded protein response. AID 2732. inhibition, % at 10 µM. 3.8% of 220,000 active. CHO-K1 CHOP-promoter luciferase, tunicamycin-induced, 15-18 h;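 active means compounds that reduced the stress-induced luciferase reporter signal by more than about 70% of percent inhibition, limit read from the data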;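 further: 0% = tunicamycin plus vehicle and 100% = wells without tunicamycin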
# UPR XBP1 act: adaptive UPR (XBP1) activation | CHO-XBP1 luciferase reporter, IRE1-XBP1 UPR activation, luminescence; percent of tunicamycin response, DMSO as zero | 0.33% of 330,000 active | AID 463104 | activation, % at 20 µM;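 active means versus positive control, 20 µM dose yields 30% or more activation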;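 further: 100% = tunicamycin at 10 µg/mL and 0% = DMSO only wells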
#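 incubation = overnight seeding at 37 °C, 6 h compound treatment at 37 °C | assay system = CHO-XBP1 cells stably carrying IRE1-XBP1-driven luciferase reporter | input = 1000 cells per well | detection = luciferase luminescence | dosing = single point, 20 µM final compound, 1% DMSO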
# UPR CHOP act: activators of apoptotic arm of unfolded protein response (CHOP). activation, % at 10 µM. 0.34% of 330,000 active. CHO-CHOP luciferase reporter, UPR activation, luminescence; percent of tunicamycin response over DMSO baseline;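 active means at 10 µM dose, activation of 40% or more, normalized to positive control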;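 further: 100% = tunicamycin at 10 µg/mL and 0% = DMSO alone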
#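 measured by = luciferase luminescence | assay system = CHO-CHOP cells, stable luciferase reporter of PERK-eIF2a-CHOP signalling | amount = 500 reporter cells seeded per well | timing = 6 h compound exposure at 37 °C after overnight seeding | controls = positive tunicamycin 10 µg/mL, negative DMSO alone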
# CHOP confirm: confirmation of CHOP induction inhibitors | shares compounds with CHOP inhibitor | CHO-CHOP promoter luciferase reporter, tunicamycin-induced, luminescence | inhibition, % at 10 µM | 45% of 2,100 active;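 active means mean of three repeat readings of reporter signal inhibition above a set limit, cut at about 70% in these data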;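 further: 0% = tunicamycin plus vehicle and 100% = wells lacking tunicamycin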
# * marks the source's active call; other numbers are inactive results; nt = no result given.
SMILES,GAA850 FXN act,CHOP inhibitor,UPR XBP1 act,UPR CHOP act,CHOP confirm
CCC(CO)Nc1nc(NCc2ccccc2)c2ncn(C(C)C)c2n1 (configuration not stated),nt,13,nt,nt,nt
CCOC(=O)C1=C(c2ccccc2)O/C(=C(/C#N)C(F)(F)F)S1,nt,97*,-2,54*,113*
CSc1ncnc2c1ncn2CCCNCCc1ccccn1,0,nt,nt,nt,nt
O=C(NCCc1ccc(F)cc1)C1CCC(=O)N(CC2CCCCC2)C1 (configuration not stated),0,nt,nt,nt,nt
Cc1ccc2oc3ccccc3c(=O)c2c1,2,nt,nt,nt,nt
CC(=O)N1CCc2c(sc(NC(=O)c3ccc([N+](=O)[O-])o3)c2C(N)=O)C1,-1,nt,nt,nt,nt
Cc1nnc(SCC(=O)NC2(C#N)CCCCC2)n1N,0,nt,nt,nt,nt
Cc1ccc(Cl)cc1NC(=O)CCC(=O)Nc1cc(Cl)ccc1C,1,100*,3,-1,-15
CC(C)Sc1nnc(CNC(=O)C23CC4CC(CC(C4)C2)C3)n1Cc1ccccc1,3,15,0,0,nt
O=C(Nc1nc2ccccc2s1)C1CC(=O)N(c2ccc(Cl)cc2)C1 (configuration not stated),0,105*,1,-1,16
O=C1C(C2=NC(c3ccccn3)C3C(=O)N(c4ccc(Cl)cc4Cl)C(=O)C23)=C(O)c2ccccc21 (configuration not stated),-1,105*,3,20,118*
Cc1ccc(NC(=O)c2cc3ccccc3oc2=O)cc1S(=O)(=O)N(C)C,-15,102*,-10,-8,110*
O=Nc1ccc(O)c2ncccc12,-13,106*,-6,-1,108*
C[N+]1(CCC(=O)c2ccccc2)CCCCC1,0,97*,-1,0,10
Cc1ccc(O)c(-c2cc(-c3cccc(F)c3)n[nH]2)c1,2,102*,4,4,12
Cc1cc(C(=O)N/N=C/c2cc(Br)ccc2OC(=O)c2ccccc2Cl)n[nH]1,-2,99*,2,1,34
CC1(Cc2ccccc2C#N)C(=O)Nc2cc(-c3ccccc3Cl)ccc21 (configuration not stated),4,nt,nt,nt,nt
CC(=O)C1=C(S(=O)(=O)c2ccc(C)cc2)CS(=O)(=O)C1,4,98*,-2,1,71*
CCCCn1c(NS(=O)(=O)c2ccccc2)c(S(=O)(=O)c2ccc(C)cc2)c2nc3ccccc3nc21,-5,99*,nt,nt,76*
CCCNC(=O)c1nnsc1S(=O)(=O)c1ccc(Cl)cc1,-14,108*,-9,-5,141*
Oc1c(Cl)cc(Cl)cc1C1Nc2ccccc2-n2cccc21 (configuration not stated),0,-9,-3,2,nt
O=C(c1ccc(-c2ccccc2Cl)o1)N1CCC1,3,nt,4,4,nt
COc1ccc2cc(CN(C)C(=O)CN3C(=O)NC4(CCCC4)C3=O)ccc2c1,0,nt,nt,nt,nt
Cc1cc(Cl)ccc1N=c1ssnc1Cl,-4,108*,5,-2,16
CC(C)(C)c1ccc(C(=O)Nc2ccc(CC(=O)O)cc2)o1,-18,98*,-5,-9,92*
SMILES,GAA850 FXN act,CHOP inhibitor,UPR XBP1 act,UPR CHOP act,CHOP confirm
Cc1cccc(CNC(=O)C2CCC(=O)N(CCCc3ccccc3)C2)c1 (configuration not stated),-1,nt,nt,nt,nt
Cc1ccc(NC(=O)Nc2nnc(-c3ccncc3)s2)cc1C,-3,104*,3,1,68
O=C(N/N=C/c1c[nH]c2ccccc12)C1CC1(c1ccccc1)c1ccccc1 (configuration not stated),-1,100*,-1,4,34
NNc1nc2c(-c3ccc(F)cc3)nnn2c2ccccc12,6,10,2,3,nt
Cc1sc2nc(CSc3ccccc3)nc(N3CCC(C(N)=O)CC3)c2c1C,2,19,14,1,nt
CCOc1cc(C2c3c(oc4ccccc4c3=O)C(=O)N2c2nccs2)ccc1O (configuration not stated),-3,104*,3,-1,-1
CCOc1ccc(-c2n[nH]c(C)c2Oc2ccc(OC)cc2)c(O)c1,-1,108*,6,5,88*
CC(=O)Nc1ccc(C(=O)N/N=C/c2cc(Br)cc(Br)c2O)cc1,-2,105*,-2,-1,35
COc1cc(F)ccc1-c1csc(C(C)(NC(C)=O)c2ccccc2)n1 (configuration not stated),3,nt,nt,nt,nt
